This is an account of results in ChEMBL document CHEMBL1177758, “Anti-neuroinflammatory activity of 1,5-benzodiazepine derivatives” (Bioorg Med Chem Lett, 2010).

pIC50: −log10 of the molar value. Activity calls are given as the source filed them. No cut-off for these calls is given here.

The test system of series [1] is BV-2. Description: Antiinflammatory activity in mouse BV2 cells assessed as inhibition of LPS-induced NO production after 24 hrs by Griess reaction. The note with it: BV-2, 24 h. It is filed as functional, cell-based. In short, it runs like this:
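Murine BV-2 microglia stimulated with LPS at 100 ng/ml for 24 h with or without compound. Nitrite, a soluble oxidation product of NO, was measured in the culture medium by Griess reaction.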
On the technique in general: Griess reagent forms a coloured azo dye with nitrite.

Series [2] deals with BV-2. As to the kind of experiment: Antiinflammatory activity in mouse BV2 cells assessed as inhibition of LPS-induced NO production at 10 uM after 24 hrs by Griess reaction. It is filed as functional. The note with it: BV-2, 24 h. The method in brief: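 BV-2 microglial cells were activated with 100 ng/ml LPS for 24 h with compound at 10 µM. Medium nitrite was measured by Griess reaction. The value is mean inhibition of NO production relative to the LPS control, from three experiments.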

Series [3] is described as follows: Cytotoxicity against mouse BV2 cells. Format: cell-based, BV-2. The note with it: read-out: INH. The method in brief: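 Viability of murine BV-2 microglia, stimulated with LPS at 100 ng/ml for 24 h with or without compound, was measured by MTT assay.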
For series [4], the target named is T1, Nitric oxide synthase, inducible (Mus musculus) (UniProt P29477).
T1 sequence (whole entry): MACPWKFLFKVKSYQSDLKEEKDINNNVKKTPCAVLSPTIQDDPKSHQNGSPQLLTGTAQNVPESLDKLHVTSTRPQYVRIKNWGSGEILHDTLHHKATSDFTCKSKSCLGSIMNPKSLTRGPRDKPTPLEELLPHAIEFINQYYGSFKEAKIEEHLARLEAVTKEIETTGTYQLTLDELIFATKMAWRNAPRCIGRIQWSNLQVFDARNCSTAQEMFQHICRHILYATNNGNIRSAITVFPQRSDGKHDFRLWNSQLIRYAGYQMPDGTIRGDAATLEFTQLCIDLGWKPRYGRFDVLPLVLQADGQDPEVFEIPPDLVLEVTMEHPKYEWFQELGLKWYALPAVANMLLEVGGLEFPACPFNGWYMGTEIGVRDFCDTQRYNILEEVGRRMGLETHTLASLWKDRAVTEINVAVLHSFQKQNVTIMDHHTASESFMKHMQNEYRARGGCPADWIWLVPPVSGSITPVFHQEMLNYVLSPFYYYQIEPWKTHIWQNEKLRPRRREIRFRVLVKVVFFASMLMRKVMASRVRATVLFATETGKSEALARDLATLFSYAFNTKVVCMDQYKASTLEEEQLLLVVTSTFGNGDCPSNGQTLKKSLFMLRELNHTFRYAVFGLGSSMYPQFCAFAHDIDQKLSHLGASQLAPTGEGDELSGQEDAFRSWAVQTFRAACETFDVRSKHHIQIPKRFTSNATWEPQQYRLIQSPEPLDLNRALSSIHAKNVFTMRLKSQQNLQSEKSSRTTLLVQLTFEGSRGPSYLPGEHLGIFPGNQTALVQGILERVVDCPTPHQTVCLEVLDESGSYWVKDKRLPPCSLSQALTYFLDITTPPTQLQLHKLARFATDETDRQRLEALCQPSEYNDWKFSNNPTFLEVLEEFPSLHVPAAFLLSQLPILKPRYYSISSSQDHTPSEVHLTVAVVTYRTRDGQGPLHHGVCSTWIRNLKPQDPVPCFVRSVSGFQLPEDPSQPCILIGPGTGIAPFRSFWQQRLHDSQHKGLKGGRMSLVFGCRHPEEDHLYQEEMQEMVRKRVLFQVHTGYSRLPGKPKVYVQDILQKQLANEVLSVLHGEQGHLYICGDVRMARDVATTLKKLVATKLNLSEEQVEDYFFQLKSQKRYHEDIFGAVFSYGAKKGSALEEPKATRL
Description: Inhibition of iNOS activity in LPS-stimulated mouse BV2 cells after 12 hrs. Format: cell-based. As to conditions: BV-2. The method in brief: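 Intact-cell iNOS activity assay. BV-2 cells (4 × 10⁶) were pre-induced with LPS at 100 ng/ml for 12 h, washed twice with PBS, then replated at 2 × 10⁶ cells/well. They were incubated with various compound concentrations for a further 12 h. Supernatant NO was read by Griess reaction.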

Series [5] concerns BV-2. Description: Antiinflammatory activity in mouse BV2 cells assessed as inhibition of LPS-induced iNOS protein expression at 10 uM after 6 hrs by Western blotting. Background: In western blotting, separated proteins are transferred to a membrane and probed.

Regarding `CC(C)C1=Nc2ccccc2NC(C)(C(C)C)C1` (configuration not stated), the pIC50 (usually the IC50 on a negative log10 scale, so that one unit is a factor of ten) in series [1] is 4.78. Also, the inhibition (as a rule, the relative decrease from the control value, in per cent) at 10 µM in series [2] was determined as 26.3%.

`CC1=Nc2ccccc2NC(C)(C)C1`: the pIC50 in series [1] is 4.84. For the same compound, in series [2], the inhibition at 10 µM worked out at 28.6%.

As for `CC1(c2ccsc2)CC(c2ccsc2)=Nc2ccccc2N1` (configuration not stated), the pIC50 in series [1] is 4.45. The inhibition at 10 µM in series [2] stood at 13.2%.

Regarding `CC1(c2ccc(Cl)cc2)CC(c2ccc(Cl)cc2)=Nc2ccccc2N1` (configuration not stated), the inhibition at 10 µM in series [2] is 28.2%. Moreover, the cytotoxicity in series [3] was found to be 28.2%.

For `CC1(c2cccs2)CC(c2cccs2)=Nc2ccccc2N1` (configuration not stated), in series [4], the inhibition result was “Active”. Further, in series [1], the pIC50 was 5.15. Further, the inhibition at 10 µM in series [2] was 70.3%. For the same compound, the inhibition entry in series [5] was “inactive”.

Regarding `CC1(c2cccc(Cl)c2)CC(c2cccc(Cl)c2)=Nc2ccccc2N1` (configuration not stated), the negative logarithm of the IC50 (pIC50) in series [1] is 4.63. The inhibition at 10 µM in series [2] worked out at 21.2%.

In the case of `CCC1=Nc2ccccc2NC(C)(CC)C1` (configuration not stated), the pIC50 in series [1] was 4.82. For the same compound, the inhibition at 10 µM in series [2] was found to be 27.4%.

On to `CC1(c2ccccc2[N+](=O)[O-])CC(c2ccccc2[N+](=O)[O-])=Nc2ccccc2N1` (configuration not stated), for which the negative-log IC50 (pIC50) in series [1] was 4.63. For the same compound, the inhibition at 10 µM in series [2] amounted to 24.9%.

With `Cc1ccc(C2=Nc3ccccc3NC(C)(c3ccc(C)cc3)C2)cc1` (configuration not stated), in series [1], the negative logarithm of the IC50 (pIC50) was 4.85. Further, in series [2], the inhibition at 10 µM stood at 34.6%.

As to `CC1(c2ccccc2)CC(c2ccccc2)=Nc2ccccc2N1` (configuration not stated), in series [1], the pIC50 is 5.03. Moreover, in series [2], the inhibition at 10 µM worked out at 59.8%.
